Most compounds without a hit are left out; they make up all but 1.6% or so of the library.
MBD2 inh – inhibitors of MBD2 binding to methylated DNA, primary screen, biochemical, TR-FRET, DNA-binding domain, human; inhibition, % at 4.4 µM; actives 0.31% (n = 370,000); Methyl-CpG-binding domain protein 2 (Homo sapiens), Q9UBB5; MBD2 binding to methylated oligonucleotide; in the data active = inhibition above about 13%
LEDGF integ inh – blockers of LEDGF/p75-dependent integrase strand transfer – biochemical, TR-FRET, high throughput, primary screen | HIV-1 integrase (with human LEDGF/p75) | TR-FRET IN-LEDGF/p75 DNA integration, Eu/Cy5 | inhibition, % at 3.7 µM | actives 0.64% (n = 370,000) | AID 743269, 2014;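 active = inhibition above the screen-wide mean plus 3 SD, cut at about 13% in these data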;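 note: signal is the Cy5 over europium emission ratio at 671 and 618 nm; 0% = plate median of compound wells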
UHRF1 MBD2 ctr – UHRF1 methylated DNA binding inhibitors, primary screen, counter-screen for MBD2 inhibitor project, biochemical, TR-FRET, human UHRF1, single concentration; E3 ubiquitin-protein ligase UHRF1 (Homo sapiens), Q96T88; UHRF1 binding to methylated oligo; inhibition, % at 4.4 µM; actives 0.75% (n = 370,000); in the data active = inhibition above about 21%;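 note: UHRF1 SRA domain binding a hemimethylated CpG hairpin DNA probe; 0% = median of test compound wells and 100% = reference inhibitor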
TDP2 absorb – human TDP2 enzyme inhibitors, primary screen, biochemical, epi absorbance, recombinant enzyme. Tyrosyl-DNA phosphodiesterase 2 (Homo sapiens), O95551. T5PNP hydrolysis, p-nitrophenol absorbance 415 nm. inhibition, % at 12.8 µM. actives 0.34% (n = 370,000). AID 720702, 2013;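 active = inhibition above the mean of all tested compounds plus 3 SD, set per campaign, cut at about 25% in these data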;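 note: 0% = DMSO with enzyme and 100% = buffer with substrate but no TDP2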
Target sequence (O95551 whole entry, looked up): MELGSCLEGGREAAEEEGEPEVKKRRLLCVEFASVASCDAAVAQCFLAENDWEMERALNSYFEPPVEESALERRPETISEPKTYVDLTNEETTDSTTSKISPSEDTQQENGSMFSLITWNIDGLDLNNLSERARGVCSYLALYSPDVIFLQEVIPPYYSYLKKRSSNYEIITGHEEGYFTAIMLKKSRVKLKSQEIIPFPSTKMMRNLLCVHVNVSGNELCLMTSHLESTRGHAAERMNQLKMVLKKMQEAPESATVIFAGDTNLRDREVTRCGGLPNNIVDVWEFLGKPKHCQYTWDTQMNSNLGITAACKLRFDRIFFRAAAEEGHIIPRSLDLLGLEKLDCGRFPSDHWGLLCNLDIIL
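System: recombinant human TDP2 / Amount: 120 nM TDP2 per well / Also added: 5 mM T5PNP chromogenic substrate / Doses: 12.8 µM single point, 1% DMSO / Incubation: 2 h at 37 °C / Detection: p-Nitrophenol epi absorbance / Evaluation: % inhibition relative to enzyme-containing and enzyme-free wells / Repeats: singlicate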
TDP2 inh conf – human TDP2 enzyme inhibitors, retest, confirmation, biochemical, epi absorbance, recombinant enzyme; absorbance read-out; shares compounds with TDP2 absorb; actives 22% (n = 1,100); AID 743263, 2014; inhibition, % at 12.8 µM; in the data active = inhibition above about 25%;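 note: 0% = vehicle with enzyme and 100% = no enzyme buffer only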
Numbers without * were called inactive; x = no result given.

SMILES	MBD2 inh	LEDGF integ inh	UHRF1 MBD2 ctr	TDP2 absorb	TDP2 inh conf
O=S(=O)(Nc1ccccc1N1CCCCC1)c1cccs1	-2.6	-4.9	-1.1	-2.7	x
O=C(Nc1c(-c2ccccc2)[nH][nH]c1=O)c1ccc2c(c1)OCO2	2.0	9.7	5.1	47.6*	22.5
CC1=NN(c2cccc([N+](=O)[O-])c2)C(=O)C1	-1.1	0.1	-5.1	6.8	x
O=[N+]([O-])c1ccc(Oc2ccc(-c3nnco3)cc2)c(Cl)c1	-1.4	3.8	-0.1	46.5*	4.0
COc1ccccc1CNC(=O)CSc1nc2c(oc3ccccc32)c(=O)n1CC1CCCO1 (stereo not given)	2.6	3.4	1.9	-6.4	x
O=C(CN1CCCC1)Nc1cccc(Cl)c1	2.6	0.1	2.2	-8.8	x
OC(c1ccc2ccccc2n1)c1c(Cl)cccc1Cl (stereo not given)	3.0	-0.4	-1.2	5.5	x
COc1ccc(Cl)cc1NC(=O)NNC(=O)c1ccccn1	-1.8	2.4	1.8	-5.9	x
O=C(OCc1nnc(-c2ccccc2)o1)c1ccc([N+](=O)[O-])s1	6.3	6.7	7.2	31.7*	37.4*
O=C(O)CCc1ccc(-c2ccc(Br)cc2)n1NC(=O)c1ccc([N+](=O)[O-])cc1	0.5	-3.0	-1.7	12.4	x
O=C(COC(=O)c1ccc([N+](=O)[O-])s1)Nc1ccc(F)cc1	-3.7	7.5	-2.2	47.1*	31.5*
Cc1ccc(NC2CCCN(C(=O)c3cccnc3)C2)cc1C (stereo not given)	1.4	-6.0	1.5	1.3	x
Cc1nonc1C(=O)N/N=C/c1ccc(O)c(O)c1	-1.8	-5.6	1.1	-4.3	x
Cc1cc(Cl)c2oc(C(=O)N3CCN(C(=O)c4ccco4)CC3)c(C)c2c1	-0.9	2.4	-2.1	31.2*	-1.0
Cc1[nH]c2ccccc2c1C(=O)CN1C(=O)C(=O)N(C2CCCC2)C1=O	-3.9	1.4	0.7	26.5*	4.0
COc1ccc2noc3c2c1C(=O)c1ccccc1-3	-7.0	9.4	-8.4	38.3*	30.4*
COC(=O)Cc1csc(NC(=O)c2ccc3ncsc3c2)n1	-2.6	-1.0	-3.5	1.5	x
COc1ccc(C)cc1NC(=S)NN1CCN(C)CC1	4.3	-3.8	1.0	29.0*	0.7
COC(=O)c1ccc(OCC(O)CNCC(c2ccc(OC)cc2)N(C)C)c(OC)c1 (stereo not given)	0.4	3.0	1.2	26.1*	12.9
CC(C)CCNC(=O)[C@H](Cc1ccccc1)N1Cc2ccccc2C1=O	1.1	-1.3	-0.3	34.3*	5.2
O=C(CCNS(=O)(=O)c1ccccc1)N1CCOCC1	6.8	1.9	2.5	3.3	x
COc1ccc(COCC(O)CN2CCC(C(N)=O)CC2)cc1OC (stereo not given)	-4.8	3.9	-5.3	7.6	x
CC(=O)Nc1ccccc1NC(=O)c1ccc2c(c1)OCO2	4.1	-1.9	0.6	-2.2	x
Cc1ccc(NCC(=O)c2ccccc2)cc1Cl	0.7	-3.8	-1.4	-1.9	x
Cc1c(Cl)cnc(NC(=O)COC(=O)c2ccc([N+](=O)[O-])s2)c1Cl	-4.7	1.6	-0.6	37.2*	22.1
SMILES	MBD2 inh	LEDGF integ inh	UHRF1 MBD2 ctr	TDP2 absorb	TDP2 inh conf
CCCCNc1ccc2c(c1)OC[C@H](CC(C)C)NS2(=O)=O	-6.0	2.5	1.1	3.1	x
CSc1ccc(CN(C)CC(=O)Nc2c(F)cccc2F)cc1	-0.4	-0.6	-0.4	28.7*	19.8
COC(=O)c1c(-c2ccccc2OC)sc2cc3c(cc12)OCO3	-5.2	2.2	3.4	-9.9	x
O=C(c1ccc2c(c1)N(Cc1ccccc1)CCS2)N1CCOCC1	3.1	3.8	11.3	-13.3	x
COc1ccc(C2C(C#N)=C(N)Oc3c2c(-c2ccccc2)nn3-c2ccccc2)c(OC)c1OC (stereo not given)	-8.2	11.7	3.5	68.4*	6.8
C[C@@]12C(=O)N(c3cccc(Cl)c3)C(=O)N1[C@H](c1ccc(Cl)cc1)[C@@H]1C(=O)N(C3CCCCC3)C(=O)[C@@H]12	-1.6	0.1	1.5	-6.9	x
CCCCn1[nH]c(-c2ccccc2)cc1=O	2.3	7.4	-4.2	47.2*	9.8
O=c1cccc(-c2ccccc2)[nH]1	-2.5	-1.2	-0.8	4.1	x
CCOC(=O)c1cc2c(ccn2C)n1Cc1ccccc1C	3.2	4.2	1.1	26.0*	-14.8
COC(=O)CCC(=O)OC1(C)C(=O)C=C2C=C(C3CC3)N(C3CC3)C=C2C1=O (stereo not given)	-1.3	6.8	2.4	37.9*	9.8
O=C(O)COc1ccccc1/C=C1\C(=O)Nc2ccc(Br)cc21	-6.3	-2.2	-0.4	28.6*	14.1
Cc1nnc(SCC(=O)N(C)Cc2ccccc2)[nH]c1=O	4.4	0.5	1.6	43.4*	-5.0
CCCCCCn1c(=O)[nH]c2nc3cc(N)c(C)cc3nc2c1=O	-13.4	-0.4	-50.8	0.8	x
COc1ccccc1NC(=O)Cc1cccs1	1.4	1.1	-0.8	9.4	x
COc1ccc(-c2cc(N)n(S(=O)(=O)c3ccc(C)cc3)n2)c(OC)c1	0.3	6.7	-1.1	-8.0	x
Cc1ccc(/C=C/C(=O)Nc2nccs2)o1	-2.3	1.3	-3.9	25.7*	1.2
COc1cc(/C=C/c2[nH]c(=O)[nH]c(=O)c2[N+](=O)[O-])cc([N+](=O)[O-])c1O	-19.2	2.2	-4.7	31.1*	10.7
O=C(NC(=S)Nc1ccc(N2CCOCC2)cc1)c1ccco1	4.3	-3.7	-1.3	6.6	x
CC1CCCC(C)N1C(=O)CSc1nc2ccccc2c(=O)[nH]1 (stereo not given)	-1.6	-1.1	-0.4	7.1	x
O=C(COC(=O)c1ccc([N+](=O)[O-])s1)Nc1ccccc1	1.6	5.8	13.3	49.8*	22.2
COc1ccc(COC(=O)c2cccc(S(=O)(=O)N3CCN(C(C)=O)CC3)c2)cc1F	2.0	-1.0	-2.9	25.2*	6.6
Cc1ccc(C(=O)OCc2nnc(-c3ccccc3)o2)s1	3.3	0.7	-2.7	15.5	x
CCc1ccc2oc(C(=O)NCc3ccncc3)c(C)c2c1	-3.2	-3.7	-2.7	-10.8	x
c1ccc(C2CCC(N3CCNCC3)CC2)cc1 (stereo not given)	2.2	1.5	1.3	-12.2	x
CN(CC(=O)Nc1ccc(F)c(F)c1F)C(=O)C1CCCN1C(=O)c1cccs1 (stereo not given)	-0.2	-1.3	-1.3	5.5	x
COc1ccc(CC(=O)OC(C)C(=O)NCc2ccc3c(c2)OCO3)cc1OC (stereo not given)	-5.8	2.1	-1.3	44.4*	3.0
CC(C)Cn1c(N)c(C(=O)CSc2ccccc2)c(=O)n(C)c1=O	3.6	-1.1	3.8	2.9	x
CCC[C@H]1[C@@H](OC(=O)NC2CCCCC2)CC[C@@]23CCCN2C(=O)CCC[C@@H]13	-0.8	-2.4	1.4	6.5	x
CC(=O)c1ccc(OCc2cc(C(=O)NC(C)Cc3ccccn3)no2)cc1 (stereo not given)	1.8	0.9	-2.3	30.0*	4.8

Compound activity as filed in PubChem.
